Data published in ChEMBL document CHEMBL1955840, “Proteasome inhibitors for cancer therapy” (Bioorg Med Chem, 2012).

Legend:
[1] = Inhibition of chymotrypsin-like activity of human liver 20S proteasome assessed as release of AMC using Suc-LLVY-AMC fluorogenic substrate after 15 mins preincubation measured every 1.5 mins for 20 mins by fluorescence analysis
Summary of the method: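 Proteasome partially purified from postmortem human liver, 6.7 µg/mL final, in 20 mM Tris–Cl pH 7.5, 0.04% SDS, 5% DMSO; activated by 15 min preincubation at 27 °C. Suc-LLVY-AMC added to 100 µM; AMC fluorescence (ex 360/em 460 nm) read every 1.5 min for 20 min at 27 °C. Rates per inhibitor concentration; IC50 by non-linear regression; mean S.D., n = 3–6.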

Chymotrypsinogen A = Chymotrypsinogen A (Bos taurus, UniProt P00766); assay: Inhibition of bovine alpha-chymotrypsin
[2] = Inhibition of chymotrypsin-like activity of 20S proteasome in human MOLT4 cells assessed as release of AFC using MeOSuc-Phe-Leu-Phe-AFC substrate after 15 mins measured every 1.5 mins for 20 mins by fluorescence analysis; assay type: cell-based; settings: MOLT-4
Summary of the method: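 Molt-4 human T-cell leukemia cells washed, resuspended at 6 × 10⁶ cells/mL in HEPES-buffered saline (pH 7.0) with KCl, NaCl, glucose, MgSO₄ and Na pyruvate. Fluorogenic AFC substrate at 100 µM, 0.6% DMSO final; incubated at 37 °C; AFC fluorescence (ex 420/em 490 nm) read every 1.5 min for 20 min. IC50 reported as mean S.D., n = 3–6.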

DU-145 = assay: Antitumor activity against human DU145 cells assessed as cell viability; assay type: functional, cell-based
Summary of the method: (§1)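 Tumor cell viability IC50 values; averages of two independent experiments, each performed in triplicate.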

MCF7 = assay: Antitumor activity against human MCF7 cells assessed as cell viability; assay type: functional, cell-based; summary of the method: as §1
OVCAR-3 = assay: Antitumor activity against human OVCAR3 cells assessed as cell viability; assay type: functional, cell-based; summary of the method: as §1
SK-MEL-5 = assay: Antitumor activity against human SK-MEL-5 cells assessed as cell viability; assay type: functional, cell-based; summary of the method: as §1
[3] = Antitumor activity against rat AT2 cells assessed as cell viability; assay type: functional, cell-based; summary of the method: as §1
MOLT-4 = assay: Ratio of IC50 for chymotrypsin-like activity of 20S proteasome in human MOLT4 cells to IC50 for chymotrypsin-like activity of human liver 20S proteasome in cell-free assay; assay type: cell-based
Summary of the method: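 Cell-permeability index: IC50 against chymotrypsin-like activity in intact Molt-4 cells divided by IC50 against isolated human liver 20S proteasome, both from fluorogenic substrate cleavage assays.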

[4] = Inhibition of trypsin-like activity of 20S proteasome at 10 uM
Summary of the method: (§2)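 Percent inhibition measured at a single 10 µM concentration; averages of two independent experiments, each run in triplicate.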

[5] = molecular target: T1, Calpain-1 catalytic subunit (Homo sapiens) (UniProt P07384); assay: Inhibition of human calpain 1 at 10 uM; summary of the method: as §2
T1 sequence (whole entry): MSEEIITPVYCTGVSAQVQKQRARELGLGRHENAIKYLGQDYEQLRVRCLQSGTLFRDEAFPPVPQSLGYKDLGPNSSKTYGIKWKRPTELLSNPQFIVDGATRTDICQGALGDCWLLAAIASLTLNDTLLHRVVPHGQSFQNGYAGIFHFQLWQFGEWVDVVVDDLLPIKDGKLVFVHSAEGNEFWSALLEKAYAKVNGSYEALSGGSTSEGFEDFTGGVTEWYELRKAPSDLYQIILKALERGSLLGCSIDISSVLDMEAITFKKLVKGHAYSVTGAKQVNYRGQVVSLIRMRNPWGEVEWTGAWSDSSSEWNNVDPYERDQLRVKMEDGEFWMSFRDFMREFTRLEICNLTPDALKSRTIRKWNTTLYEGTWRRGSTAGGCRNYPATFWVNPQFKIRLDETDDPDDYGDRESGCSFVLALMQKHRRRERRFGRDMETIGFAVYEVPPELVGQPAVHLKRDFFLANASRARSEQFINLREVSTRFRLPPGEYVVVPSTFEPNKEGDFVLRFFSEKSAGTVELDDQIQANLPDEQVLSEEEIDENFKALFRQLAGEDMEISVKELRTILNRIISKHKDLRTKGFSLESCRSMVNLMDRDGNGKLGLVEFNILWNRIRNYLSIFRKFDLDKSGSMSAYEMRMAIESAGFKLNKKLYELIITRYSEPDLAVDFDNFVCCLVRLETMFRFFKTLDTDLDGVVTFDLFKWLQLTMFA

[6] = molecular target: Chymotrypsinogen A (Bos taurus) (UniProt P00766); assay: Inhibition of bovine alpha-chymotrypsin at 10 uM; summary of the method: as §2
PANC-1 = assay: Antitumor activity against human PANC1 cells assessed as cell viability; assay type: functional, cell-based; summary of the method: as §1
[7] = system: Lewis lung carcinoma cell line; assay: Antitumor activity against mouse LLC cells assessed as cell viability; assay type: functional, cell-based; summary of the method: as §1

| Compound | IC50 [1] [nM] | IC50 (Chymotrypsinogen A) [nM] | IC50 [2] [nM] | Ratio IC50 (MOLT-4) | inhibition [4] [%] | inhibition [5] [%] | inhibition [6] [%] | also measured |
| --- | --- | --- | --- | --- | --- | --- | --- | --- |
| CC(C)C[C@@H](C=O)NC(=O)[C@H](CCCN/C(N)=N/[N+](=O)[O-])NC(=O)C(CCCCCCCCN1C(=O)c2ccccc2C1=O)C1CCCC1 (stereo not given in full) | 2 | – | – | – | – | – | – | – |
| CC(C)C[C@@H](C=O)NC(=O)[C@H](CCCN/C(N)=N/[N+](=O)[O-])NC(=O)C(CCCCCCCCC#N)C1CCCC1 (stereo not given in full) | 6 | – | – | – | – | – | – | – |
| CC(C)C[C@H](NC(=O)[C@H](CCCN/C(N)=N/[N+](=O)[O-])NC(=O)C(CCCCCCCCC#N)C1CCCC1)C(=O)C(=O)NCCNS(=O)(=O)c1ccccc1 (stereo not given in full) | 1 | – | – | – | – | – | – | – |
| CC(C)C[C@H](NC(=O)[C@H](CCCN/C(N)=N/[N+](=O)[O-])NC(=O)C(CCCCCCCCC#N)C1CCCC1)B1OC(C)(C)C(C)(C)O1 (stereo not given in full) | 6 | – | – | – | – | – | – | – |
| CC(C)C[C@H](NC(=O)[C@H](CCCN=C(N)N[N+](=O)[O-])NC(=O)C(CCCCCCCCC#N)C1CCCC1)B1O[C@@H]2[C@@H]3C[C@H](C[C@]2(C)O1)C3(C)C (mixture of isomers) | – | > 10000 | – | – | – | – | – | – |
| CC(C)C[C@H](NC(=O)[C@H](CCCN/C(N)=N/[N+](=O)[O-])NC(=O)C(CCCCCCCCC#N)C1CCCC1)B1O[C@@H]2[C@@H]3C[C@H](C[C@]2(C)O1)C3(C)C (mixture of isomers) | 3.5 | – | 240 | 69 | 0 | 2 | 24 | IC50 (DU-145): 293 nM; IC50 (MCF7): 425 nM; IC50 (OVCAR-3): 69 nM; IC50 (SK-MEL-5): 85 nM; IC50 [3]: > 1000 nM; IC50 (PANC-1): 283 nM; IC50 [7]: 585 nM |
| CC(C)C[C@H](NC(=O)[C@H](CCCN/C(N)=N/[N+](=O)[O-])NC(=O)C(CCCCCCCCN1C(=O)c2ccccc2C1=O)C1CCCC1)B1O[C@@H]2[C@@H]3C[C@H](C[C@]2(C)O1)C3(C)C (mixture of isomers) | 3.5 | > 10000 | 70 | 20 | 20 | 11 | 30 | IC50 (DU-145): 167 nM; IC50 (MCF7): 292 nM; IC50 (OVCAR-3): 29 nM; IC50 (SK-MEL-5): 82 nM; IC50 [3]: > 1000 nM; IC50 (PANC-1): 184 nM; IC50 [7]: 513 nM |
| CC(C)C[C@H](NC(=O)[C@H](CCCN/C(N)=N/[N+](=O)[O-])NC(=O)C(CCCCCCCCC#N)C1CCCC1)B(O)O (mixture of isomers) | 8.7 | – | 7340 | 840 | 5 | – | 30 | – |
| CC(C)C[C@H](NC(=O)[C@H](CCCNC(=N)N[N+](=O)[O-])NC(=O)C(CCCCCCCCC#N)C1CCCC1)B(O)O (mixture of isomers) | – | > 10000 | – | – | – | – | – | – |
| CC(C)C[C@H](NC(=O)[C@H](CCCN/C(N)=N/[N+](=O)[O-])NC(=O)C(CCCCCCCCN1C(=O)c2ccccc2C1=O)C1CCCC1)B(O)O (mixture of isomers) | 4.1 | > 10000 | 2830 | 690 | 24 | 0 | 2 | – |
